Test results from ChEMBL document CHEMBL5058577, “EUbOPEN Chemogenomics Library 2 (Multiplex)” (2022).

Test system: Fibroblast
Experiment: Multiplex assay against human fibroblast
Format: toxicity, cell-based
How it was run: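 Per cents of healthy-nucleus cells form the tubulin, mitochondrial-mass and membrane-permeability phenotype values. Live cells were stained at seeding with Hoechst33342, BioTracker Green Microtubule Cytoskeleton Dye, MitoTracker Red and Annexin V Alexa Fluor 680. After compound addition they were imaged on a CQ1 microscope at 37°C and 5% CO2, and CellPathfinder machine-learning gating split them into Hoechst high-intensity objects or normal cells, normal cells into healthy, pyknosed or fragmented nuclei, and pyknosed cells into mitotic or apoptotic.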

[1] = 12 h, 1 µM, compound concentration 1 uM, replicate 1
[2] = 12 h, 1 µM, compound concentration 1 uM, replicate 2
[3] = 12 h, 10 µM, compound concentration 10 uM, replicate 1
[4] = 12 h, 10 µM, compound concentration 10 uM, replicate 2
[5] = 24 h, 1 µM, compound concentration 1 uM, replicate 1
[6] = 24 h, 1 µM, compound concentration 1 uM, replicate 2
[7] = 24 h, 10 µM, compound concentration 10 uM, replicate 1
[8] = 24 h, 10 µM, compound concentration 10 uM, replicate 2
[9] = 48 h, 1 µM, compound concentration 1 uM, replicate 1
[10] = 48 h, 1 µM, compound concentration 1 uM, replicate 2
[11] = 48 h, 10 µM, compound concentration 10 uM, replicate 1
[12] = 48 h, 10 µM, compound concentration 10 uM, replicate 2

SMILES: CC(C)C[C@H](CO)Nc1nc(S[C@@H](C)c2ccccc2)nc2nc(N)sc12 [AZD-8797]
- Population Apoptotic (%) [1]: 25%
- Population Fragmented Nuclei (%) [1]: 23%
- Population Healthy Nuclei (%) [1]: 62%
- Population Hoechst High Intensity Objects (%) [1]: 1%
- Population Membrane Permeable-Phenotype (%) [1]: 3%
- Population Mitochondria Different-Phenotype (%) [1]: 3%
- Population Mitotic Cells (%) [1]: 75%
- Population Normal (%) [1]: 98%
- Population Pyknosed Nuclei (%) [1]: 13%
- Population Tubulin-Different-Phenotype (%) [1]: 23%
- Total Cell Count [1]: 146
- Population Apoptotic (%) [2]: 31%
- Population Fragmented Nuclei (%) [2]: 22%
- Population Healthy Nuclei (%) [2]: 55%
- Population Hoechst High Intensity Objects (%) [2]: 4%
- Population Membrane Permeable-Phenotype (%) [2]: 16%
- Population Mitochondria Different-Phenotype (%) [2]: 6%
- Population Mitotic Cells (%) [2]: 68%
- Population Normal (%) [2]: 95%
- Population Pyknosed Nuclei (%) [2]: 21%
- Population Tubulin-Different-Phenotype (%) [2]: 46%
- Total Cell Count [2]: 92
- Population Apoptotic (%) [3]: 38%
- Population Fragmented Nuclei (%) [3]: 18%
- Population Healthy Nuclei (%) [3]: 64%
- Population Hoechst High Intensity Objects (%) [3]: 3%
- Population Membrane Permeable-Phenotype (%) [3]: 0%
- Population Mitochondria Different-Phenotype (%) [3]: 6%
- Population Mitotic Cells (%) [3]: 61%
- Population Normal (%) [3]: 96%
- Population Pyknosed Nuclei (%) [3]: 17%
- Population Tubulin-Different-Phenotype (%) [3]: 46%
- Total Cell Count [3]: 156
- Population Apoptotic (%) [4]: 36%
- Population Fragmented Nuclei (%) [4]: 36%
- Population Healthy Nuclei (%) [4]: 41%
- Population Hoechst High Intensity Objects (%) [4]: 5%
- Population Membrane Permeable-Phenotype (%) [4]: 10%
- Population Mitochondria Different-Phenotype (%) [4]: 27%
- Population Mitotic Cells (%) [4]: 64%
- Population Normal (%) [4]: 94%
- Population Pyknosed Nuclei (%) [4]: 21%
- Population Tubulin-Different-Phenotype (%) [4]: 66%
- Total Cell Count [4]: 122
- Population Apoptotic (%) [5]: 44%
- Population Fragmented Nuclei (%) [5]: 15%
- Population Healthy Nuclei (%) [5]: 69%
- Population Hoechst High Intensity Objects (%) [5]: 1%
- Population Membrane Permeable-Phenotype (%) [5]: 1%
- Population Mitochondria Different-Phenotype (%) [5]: 1%
- Population Mitotic Cells (%) [5]: 55%
- Population Normal (%) [5]: 98%
- Population Pyknosed Nuclei (%) [5]: 14%
- Population Tubulin-Different-Phenotype (%) [5]: 24%
- Total Cell Count [5]: 124
- Population Apoptotic (%) [6]: 31%
- Population Fragmented Nuclei (%) [6]: 29%
- Population Healthy Nuclei (%) [6]: 54%
- Population Hoechst High Intensity Objects (%) [6]: 0%
- Population Membrane Permeable-Phenotype (%) [6]: 17%
- Population Mitochondria Different-Phenotype (%) [6]: 3%
- Population Mitotic Cells (%) [6]: 68%
- Population Normal (%) [6]: 99%
- Population Pyknosed Nuclei (%) [6]: 15%
- Population Tubulin-Different-Phenotype (%) [6]: 46%
- Total Cell Count [6]: 103
- Population Apoptotic (%) [7]: 57%
- Population Fragmented Nuclei (%) [7]: 21%
- Population Healthy Nuclei (%) [7]: 66%
- Population Hoechst High Intensity Objects (%) [7]: 1%
- Population Membrane Permeable-Phenotype (%) [7]: 0%
- Population Mitochondria Different-Phenotype (%) [7]: 15%
- Population Mitotic Cells (%) [7]: 42%
- Population Normal (%) [7]: 98%
- Population Pyknosed Nuclei (%) [7]: 12%
- Population Tubulin-Different-Phenotype (%) [7]: 38%
- Total Cell Count [7]: 168
- Population Apoptotic (%) [8]: 33%
- Population Fragmented Nuclei (%) [8]: 42%
- Population Healthy Nuclei (%) [8]: 38%
- Population Hoechst High Intensity Objects (%) [8]: 2%
- Population Membrane Permeable-Phenotype (%) [8]: 8%
- Population Mitochondria Different-Phenotype (%) [8]: 25%
- Population Mitotic Cells (%) [8]: 66%
- Population Normal (%) [8]: 97%
- Population Pyknosed Nuclei (%) [8]: 19%
- Population Tubulin-Different-Phenotype (%) [8]: 85%
- Total Cell Count [8]: 126
- Population Apoptotic (%) [9]: 50%
- Population Fragmented Nuclei (%) [9]: 25%
- Population Healthy Nuclei (%) [9]: 60%
- Population Hoechst High Intensity Objects (%) [9]: 1%
- Population Membrane Permeable-Phenotype (%) [9]: 1%
- Population Mitochondria Different-Phenotype (%) [9]: 1%
- Population Mitotic Cells (%) [9]: 50%
- Population Normal (%) [9]: 98%
- Population Pyknosed Nuclei (%) [9]: 13%
- Population Tubulin-Different-Phenotype (%) [9]: 11%
- Total Cell Count [9]: 135
- Population Apoptotic (%) [10]: 47%
- Population Fragmented Nuclei (%) [10]: 30%
- Population Healthy Nuclei (%) [10]: 48%
- Population Hoechst High Intensity Objects (%) [10]: 4%
- Population Membrane Permeable-Phenotype (%) [10]: 4%
- Population Mitochondria Different-Phenotype (%) [10]: 4%
- Population Mitotic Cells (%) [10]: 52%
- Population Normal (%) [10]: 95%
- Population Pyknosed Nuclei (%) [10]: 20%
- Population Tubulin-Different-Phenotype (%) [10]: 54%
- Total Cell Count [10]: 95
- Population Apoptotic (%) [11]: 60%
- Population Fragmented Nuclei (%) [11]: 25%
- Population Healthy Nuclei (%) [11]: 65%
- Population Hoechst High Intensity Objects (%) [11]: 2%
- Population Membrane Permeable-Phenotype (%) [11]: 0%
- Population Mitochondria Different-Phenotype (%) [11]: 13%
- Population Mitotic Cells (%) [11]: 40%
- Population Normal (%) [11]: 97%
- Population Pyknosed Nuclei (%) [11]: 9%
- Population Tubulin-Different-Phenotype (%) [11]: 35%
- Total Cell Count [11]: 168
- Population Apoptotic (%) [12]: 35%
- Population Fragmented Nuclei (%) [12]: 45%
- Population Healthy Nuclei (%) [12]: 40%
- Population Hoechst High Intensity Objects (%) [12]: 1%
- Population Membrane Permeable-Phenotype (%) [12]: 12%
- Population Mitochondria Different-Phenotype (%) [12]: 18%
- Population Mitotic Cells (%) [12]: 64%
- Population Normal (%) [12]: 98%
- Population Pyknosed Nuclei (%) [12]: 14%
- Population Tubulin-Different-Phenotype (%) [12]: 89%
- Total Cell Count [12]: 121
